Results published in ChEMBL document CHEMBL1817572, “New, potent, selective, and short-acting peptidic V1a receptor agonists” (J Med Chem, 2011).
Bridge positions count the residues as written; N and C are the ends. Square brackets hold non-standard residues; d marks the D form. Peptide text beside a SMILES is read from it. * marks the point of attachment. Bta = N[C@@H](Cc1csc2ccccc12)C(=O)O; Orn = NCCC[C@H](N)C(=O)O; Dab = NCC[C@H](N)C(=O)O; N(Me)OMe = CON(C)*; NHCH2CH2OH = OCCN*; X2 = CC(O)CN*; X3 = OCCOCCN*; NHOH = ON*

Tests used:
Vasopressin V1a receptor = Vasopressin V1a receptor (Homo sapiens, UniProt P37288); test: Agonist activity at recombinant human vasopressin V1a receptor expressed in HEK293 cells by luciferase reporter gene assay; format: functional, cell-based
Chain of Vasopressin V1a receptor (P37288 whole entry): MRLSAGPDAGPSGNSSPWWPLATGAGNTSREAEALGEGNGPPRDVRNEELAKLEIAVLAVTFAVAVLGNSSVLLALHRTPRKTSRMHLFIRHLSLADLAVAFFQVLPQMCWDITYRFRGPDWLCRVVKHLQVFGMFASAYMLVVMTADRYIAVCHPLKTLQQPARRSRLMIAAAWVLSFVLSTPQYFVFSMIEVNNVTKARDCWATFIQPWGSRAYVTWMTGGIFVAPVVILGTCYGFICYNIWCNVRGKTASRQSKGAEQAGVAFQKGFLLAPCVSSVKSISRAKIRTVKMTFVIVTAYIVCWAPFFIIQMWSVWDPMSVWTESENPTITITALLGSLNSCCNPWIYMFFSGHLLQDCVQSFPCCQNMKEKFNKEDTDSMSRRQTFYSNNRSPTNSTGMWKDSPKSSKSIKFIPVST

Vasopressin V1b receptor = biological target: T1, Vasopressin V1b receptor (Homo sapiens, UniProt P47901); test: Agonist activity at recombinant human vasopressin V1b receptor expressed in Flp-In-293 cells by luciferase reporter gene assay; format: functional, cell-based
T1 sequence (P47901 whole entry): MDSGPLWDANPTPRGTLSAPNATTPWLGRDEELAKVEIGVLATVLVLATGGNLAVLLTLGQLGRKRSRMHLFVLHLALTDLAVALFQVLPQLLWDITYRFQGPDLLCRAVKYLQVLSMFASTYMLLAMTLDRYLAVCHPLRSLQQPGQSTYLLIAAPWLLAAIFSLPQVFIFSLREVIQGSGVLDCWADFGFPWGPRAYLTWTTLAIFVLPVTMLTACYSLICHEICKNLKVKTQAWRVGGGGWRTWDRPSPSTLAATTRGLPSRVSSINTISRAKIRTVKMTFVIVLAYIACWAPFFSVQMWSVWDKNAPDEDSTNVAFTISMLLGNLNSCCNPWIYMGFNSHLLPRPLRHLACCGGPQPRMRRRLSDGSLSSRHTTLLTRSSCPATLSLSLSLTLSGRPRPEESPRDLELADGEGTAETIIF
Outline: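 Reporter gene assays in HEK293 cells transiently cotransfected with V1a (human or rat) or human V2 receptor vector plus NFAT-luciferase (V1a) or CRE-luciferase (V2) reporter; V1b in Flp-In-293 stably expressing receptor, OT in CHO-K1 stably expressing receptor, both transiently transfected with NFAT-luciferase. Two days post-transfection, peptides added for 5 h at 37 °C, lysis with luciferin, luminescence read.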

Oxytocin receptor = biological target: T2, Oxytocin receptor (Homo sapiens, UniProt P30559); test: Agonist activity at human OT receptor expressed in CHO-K1 cells by luciferase reporter gene assay; format: functional, cell-based
T2 sequence (P30559 whole entry): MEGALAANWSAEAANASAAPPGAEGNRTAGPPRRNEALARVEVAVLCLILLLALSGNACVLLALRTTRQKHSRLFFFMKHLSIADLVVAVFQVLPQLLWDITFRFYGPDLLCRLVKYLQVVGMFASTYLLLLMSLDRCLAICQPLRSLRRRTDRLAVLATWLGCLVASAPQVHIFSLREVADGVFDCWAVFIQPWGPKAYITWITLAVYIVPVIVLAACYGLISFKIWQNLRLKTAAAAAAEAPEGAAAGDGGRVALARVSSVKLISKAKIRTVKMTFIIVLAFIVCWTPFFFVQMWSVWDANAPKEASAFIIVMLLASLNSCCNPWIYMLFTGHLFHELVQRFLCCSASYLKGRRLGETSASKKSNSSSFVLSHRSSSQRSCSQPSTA

Vasopressin V2 receptor = Vasopressin V2 receptor (Homo sapiens, UniProt P30518); test: Agonist activity at recombinant human vasopressin V2 receptor expressed in HEK293 cells by luciferase reporter gene assay; format: functional, cell-based
Chain of Vasopressin V2 receptor (P30518 whole entry): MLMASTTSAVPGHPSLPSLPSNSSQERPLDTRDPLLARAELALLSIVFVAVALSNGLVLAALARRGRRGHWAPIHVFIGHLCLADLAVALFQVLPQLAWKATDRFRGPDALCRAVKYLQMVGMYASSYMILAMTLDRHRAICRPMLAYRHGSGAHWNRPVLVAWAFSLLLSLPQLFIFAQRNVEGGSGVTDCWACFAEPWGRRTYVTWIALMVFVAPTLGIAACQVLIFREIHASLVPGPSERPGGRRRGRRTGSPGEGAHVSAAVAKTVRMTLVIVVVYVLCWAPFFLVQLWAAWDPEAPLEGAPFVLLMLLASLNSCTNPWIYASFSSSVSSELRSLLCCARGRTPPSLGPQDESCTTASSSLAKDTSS

[1] = biological target: Vasopressin V1a/V2 (Homo sapiens) (UniProt P30518+P37288); test: Selectivity ratio of EC50 for human vasopressin V2 receptor to EC50 for human vasopressin V1a receptor
Chain of Vasopressin V1a/V2 (Homo sapiens) (P30518 whole entry, looked up): as the sequence (P30518 whole entry) above
Chain of Vasopressin V1a/V2 (Homo sapiens) (P37288 whole entry, looked up): as the sequence (P37288 whole entry) above

Homo sapiens [2] = species: Homo sapiens; test: Selectivity ratio of EC50 for human vasopressin V1b receptor to EC50 for human vasopressin V1a receptor
Homo sapiens [3] = species: Homo sapiens; test: Selectivity ratio of EC50 for human oxytocin receptor to EC50 for human vasopressin V1a receptor

Row | SMILES | EC50 (Vasopressin V1a receptor; read-out: EC50) [nM] | EC50 (Vasopressin V1b receptor; read-out: EC50) [nM] | EC50 (Oxytocin receptor; read-out: EC50) [nM] | EC50 (Vasopressin V1a receptor; hek293, read-out: EC50) [nM] | EC50 (Vasopressin V1a receptor; read-out: pEC50 (converted)) [nM] | EC50 (Vasopressin V1b receptor; flp-in-293, read-out: EC50) [nM] | EC50 (Vasopressin V1b receptor; read-out: pEC50 (converted)) [nM] | EC50 (Vasopressin V2 receptor; hek293, read-out: EC50) [nM] | EC50 (Vasopressin V2 receptor; read-out: pEC50 (converted)) [nM] | EC50 (Oxytocin receptor; cho-k1, read-out: EC50) [nM] | EC50 (Oxytocin receptor; read-out: pEC50 (converted)) [nM] | Ratio EC50 [1] | EC50 (Vasopressin V2 receptor; read-out: EC50) [nM] | Ratio EC50 (Homo sapiens [2]) | Ratio EC50 (Homo sapiens [3])
1 | CC[C@H](C)[C@@H]1NC(=O)[C@H](Cc2ccc(O)cc2)NC(=O)[C@@H](N)CSSC[C@@H](C(=O)N2CCC[C@H]2C(=O)N[C@@H](CCCN)C(=O)NCC(N)=O)NC(=O)[C@H](CC(N)=O)NC(=O)[C@H](CCC(N)=O)NC1=O | 0.23 | 56 | 3.3 |  |  |  |  |  |  |  |  |  |  |  | 
2 | CC[C@H](C)[C@@H]1NC(=O)[C@H](C)NC(=O)[C@@H](N)CSSC[C@@H](C(=O)N2CCC[C@H]2C(=O)N[C@@H](CCN)C(=O)NCC(N)=O)NC(=O)[C@H](CC(N)=O)NC(=O)[C@H](CCC(N)=O)NC1=O (H-CAIQNCP[Dab]G-NH2; disulfide 1-6) |  |  |  | > 1000 | > 1000 | > 10000 | > 10000 | > 10000 | > 10000 | > 10000 | > 10000 |  |  |  | 
3 | NCCC[C@H](NC(=O)[C@@H]1CCCN1C(=O)[C@@H]1CSSC[C@H](N)C(=O)N[C@@H](Cc2ccccc2)C(=O)N[C@@H](Cc2ccccc2)C(=O)N[C@@H](CCC(N)=O)C(=O)N[C@@H](CC(N)=O)C(=O)N1)C(=O)NCC(N)=O (H-CFFQNCP[Orn]G-NH2; disulfide 1-6) | 0.14 | 15 |  |  |  |  |  |  |  | > 10000 | > 10000 | 65 | 9.2 | 100 | > 71000
4 | CC[C@H](C)[C@@H]1NC(=O)[C@H](Cc2ccccc2)NC(=O)[C@@H](N)CSSC[C@@H](C(=O)N2CCC[C@H]2C(=O)N[C@@H](CCCN)C(=O)NCC(N)=O)NC(=O)[C@H](CC(N)=O)NC(=O)[C@H](CC(=O)NCCO)NC1=O (H-CFID(NHCH2CH2OH)NCP[Orn]G-NH2; disulfide 1-6) | 8 | 26 |  |  |  |  |  | > 10000 | > 10000 | > 10000 | > 10000 | > 1200 |  | 3.2 | > 1200
5 | CCNC(=O)C[C@@H]1NC(=O)[C@H]([C@@H](C)CC)NC(=O)[C@H](Cc2ccccc2)NC(=O)[C@@H](N)CSSC[C@@H](C(=O)N2CCC[C@H]2C(=O)N[C@@H](CCCN)C(=O)NCC(N)=O)NC(=O)[C@H](CC(N)=O)NC1=O (H-CFID(NHEt)NCP[Orn]G-NH2; disulfide 1-6) | 5.7 | 30 |  |  |  |  |  | > 10000 | > 10000 | > 10000 | > 10000 | > 1700 |  | 5.2 | > 1700
6 | CC[C@H](C)[C@@H]1NC(=O)[C@H](Cc2ccccc2)NC(=O)[C@@H](N)CSSC[C@@H](C(=O)N2CCC[C@H]2C(=O)N[C@@H](CCCN)C(=O)NCC(N)=O)NC(=O)[C@H](CC(N)=O)NC(=O)[C@H](CC(=O)NC)NC1=O (H-CFID(NHMe)NCP[Orn]G-NH2; disulfide 1-6) | 3.6 | 39 |  |  |  |  |  | > 10000 | > 10000 | > 10000 | > 10000 | > 2700 |  | 10 | > 2700
7 | CC[C@H](C)[C@@H]1NC(=O)[C@H](Cc2ccccc2)NC(=O)[C@@H](N)CSSC[C@@H](C(=O)N2CCC[C@H]2C(=O)N[C@@H](CCCN)C(=O)NCC(N)=O)NC(=O)[C@H](CC(N)=O)NC(=O)[C@H](CC(=O)NO)NC1=O (H-CFID(NHOH)NCP[Orn]G-NH2; disulfide 1-6) | 4.1 | 56 |  |  |  |  |  |  |  | > 10000 | > 10000 | 630 | 2600 | 13 | > 2400
8 | CC[C@H](C)[C@@H]1NC(=O)[C@H](Cc2ccccc2)NC(=O)[C@@H](N)CSSC[C@@H](C(=O)N2CCC[C@H]2C(=O)N[C@@H](CCCN)C(=O)NCC(N)=O)NC(=O)[C@H](CC(N)=O)NC(=O)[C@H](CC(=O)NCC(C)O)NC1=O (stereo partly drawn) (H-CFID(X2)NCP[Orn]G-NH2; disulfide 1-6) | 5.2 | 28 |  |  |  |  |  | > 10000 | > 10000 | > 10000 | > 10000 | > 1900 |  | 5.3 | > 1900
9 | CC[C@H](C)[C@@H]1NC(=O)[C@H](Cc2ccccc2)NC(=O)[C@@H](N)CSSC[C@@H](C(=O)N2CCC[C@H]2C(=O)N[C@@H](CCCN)C(=O)NCC(N)=O)NC(=O)[C@H](CC(N)=O)NC(=O)[C@H](CC(=O)NCCOCCO)NC1=O (H-CFID(X3)NCP[Orn]G-NH2; disulfide 1-6) | 4.8 | 41 |  |  |  |  |  | > 10000 | > 10000 | > 10000 | > 10000 | > 2000 |  | 8.5 | > 2000
10 | CC[C@H](C)[C@@H]1NC(=O)[C@H](Cc2ccccc2)NC(=O)[C@@H](N)CSSC[C@@H](C(=O)N2CCC[C@H]2C(=O)N[C@@H](CCCN)C(=O)NCC(N)=O)NC(=O)[C@H](CC(N)=O)NC(=O)[C@H](CCC(=O)N(C)OC)NC1=O (H-CFIE(N(Me)OMe)NCP[Orn]G-NH2; disulfide 1-6) | 69 | 540 |  |  |  |  |  |  |  | > 10000 | > 10000 | 17 | 1200 | 7.8 | > 140
11 | CC[C@H](C)[C@@H]1NC(=O)[C@H](Cc2ccccc2)NC(=O)[C@@H](N)CSSC[C@@H](C(=O)N2CCC[C@H]2C(=O)N[C@@H](CCCN)C(=O)NCC(N)=O)NC(=O)[C@H](CC(N)=O)NC(=O)[C@H](CCC(=O)NC)NC1=O (H-CFIE(NHMe)NCP[Orn]G-NH2; disulfide 1-6) | 6 | 59 | > 10000 |  |  |  |  |  |  |  | 174 | 35 | 210 | 9.8 | > 1600
12 | CC[C@H](C)[C@@H]1NC(=O)[C@H](Cc2ccccc2)NC(=O)[C@@H](N)CSSC[C@@H](C(=O)N2CCC[C@H]2C(=O)N[C@@H](CCCN)C(=O)NCC(N)=O)NC(=O)[C@H](CC(N)=O)NC(=O)[C@H](CCC(=O)NO)NC1=O (H-CFIE(NHOH)NCP[Orn]G-NH2; disulfide 1-6) | 12 | 70 |  |  |  |  |  |  |  | > 10000 | > 10000 | 14 | 170 | 5.8 | > 830
13 | CC[C@H](C)[C@@H]1NC(=O)[C@H](Cc2csc3ccccc23)NC(=O)[C@@H](N)CSSC[C@@H](C(=O)N2CCC[C@H]2C(=O)N[C@@H](CCN)C(=O)NCC(N)=O)NC(=O)[C@H](CC(N)=O)NC(=O)[C@H](CCC(N)=O)NC1=O (H-C[Bta]IQNCP[Dab]G-NH2; disulfide 1-6) |  | 360 |  | > 1000 | > 1000 |  |  | > 10000 | > 10000 | > 10000 | > 10000 |  |  |  | 
